According to ChEMBL document CHEMBL3414471 (J Med Chem, 2015):
Active and inactive are the calls of the source. The rule behind the calls is not given here.

What was measured:
[1] = target: T1, 5-hydroxytryptamine receptor 2C (Homo sapiens, UniProt P28335); assay: Agonist activity at human 5-HT2C receptor expressed in HEK293 cells assessed as calcium flux by FLIPR assay; format: functional, cell-based
T1 sequence (P28335 whole entry): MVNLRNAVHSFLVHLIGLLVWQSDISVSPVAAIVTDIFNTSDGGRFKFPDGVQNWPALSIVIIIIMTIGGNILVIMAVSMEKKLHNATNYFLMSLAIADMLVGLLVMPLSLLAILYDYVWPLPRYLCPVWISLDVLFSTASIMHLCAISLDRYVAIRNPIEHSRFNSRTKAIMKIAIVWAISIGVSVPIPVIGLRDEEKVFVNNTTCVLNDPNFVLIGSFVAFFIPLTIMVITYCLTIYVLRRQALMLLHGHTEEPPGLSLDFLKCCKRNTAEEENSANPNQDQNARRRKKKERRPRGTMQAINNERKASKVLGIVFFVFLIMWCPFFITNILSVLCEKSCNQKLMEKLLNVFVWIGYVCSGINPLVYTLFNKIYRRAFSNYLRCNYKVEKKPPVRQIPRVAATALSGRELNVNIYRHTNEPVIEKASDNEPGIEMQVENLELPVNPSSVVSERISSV

[2] = target: T2, 5-hydroxytryptamine receptor 2C (Homo sapiens) (UniProt P28335); assay: Agonist activity at human 5-HT2C receptor expressed in HEK293 cells assessed as calcium flux by FLIPR assay relative to 5-HT; format: functional, cell-based
T2 sequence (whole entry): T1 sequence (P28335 whole entry)
Summary of the method: (§1)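 Flp-In-293 cells stably expressing human 5-HT2A, 5-HT2B or 5-HT2C-INI; grown 24–48 h in DMEM/10% dialyzed FBS, plated on poly-L-Lys at 12000 cells/well in 1% dialyzed FBS for 24 h. Loaded 1 h at 37 °C with calcium dye in HBSS, 20 mM Hepes pH 7.40, 2.5 mM probenecid.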

[3] = target: T3, 5-hydroxytryptamine receptor 2B (Homo sapiens, UniProt P41595); assay: Agonist activity at human 5-HT2B receptor expressed in HEK293 cells assessed as calcium flux by FLIPR assay; format: functional, cell-based
[4] = target: T3, 5-hydroxytryptamine receptor 2B; assay: Agonist activity at human 5-HT2B receptor expressed in HEK293 cells assessed as calcium flux by FLIPR assay relative to 5-HT; format: functional, cell-based; summary of the method: as §1
[5] = target: T4, 5-hydroxytryptamine receptor 2A (Homo sapiens, UniProt P28223); assay: Agonist activity at human 5-HT2A receptor expressed in HEK293 cells assessed as calcium flux at 10 uM by FLIPR assay; format: functional, cell-based
Summary of the method: (§2)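 Flp-In-293 cells stably expressing human 5-HT2A, 5-HT2B or 5-HT2C-INI, grown in DMEM with 10% dialyzed FBS, then plated for 24 h in 1% dialyzed FBS. Cells were loaded 1 h at 37 °C with calcium dye in Hepes-buffered HBSS, pH 7.40, containing 2.5 mM probenecid. FLIPR read 10 s baseline, then 120 s after drug addition.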

[6] = target: T3, 5-hydroxytryptamine receptor 2B; assay: Agonist activity at human 5-HT2B receptor expressed in HEK293 cells assessed as calcium flux at 10 uM by FLIPR assay; format: functional, cell-based; summary of the method: as §2
[7] = target: T4, 5-hydroxytryptamine receptor 2A; assay: Agonist activity at human 5-HT2A receptor expressed in HEK293 cells assessed as calcium flux by FLIPR assay; format: functional, cell-based
[8] = target: T4, 5-hydroxytryptamine receptor 2A; assay: Agonist activity at human 5-HT2A receptor expressed in HEK293 cells assessed as calcium flux by FLIPR assay relative to 5-HT; format: functional, cell-based; summary of the method: as §1
[9] = target: T2, 5-hydroxytryptamine receptor 2C (Homo sapiens); assay: Agonist activity at human 5-HT2C receptor expressed in HEK293 cells assessed as calcium flux at 10 uM by FLIPR assay; format: functional, cell-based; summary of the method: as §2
[10] = target: T3, 5-hydroxytryptamine receptor 2B; assay: Agonist activity at 5HT2B receptor (unknown origin) relative to control; summary of the method: as §1
[11] = Permeability from apical to basolateral side in human Caco2 cells at pH 7.4; format: ADME, cell-based; conditions: caco-2, pH 7.4
Summary of the method: (§3)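 Caco-2 monolayer permeability measured A–B and B–A in pH 7.4 buffer, reported as ×10−6 cm/s; A–B/B–A ratio derived from these.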

[12] = Permeability from basolateral to apical side in human Caco2 cells at pH 7.4; format: ADME, cell-based; conditions: caco-2, pH 7.4; summary of the method: as §3
Liver microsome = assay: Metabolic stability in human liver microsomes; format: ADME
Summary of the method: (§4)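 Incubation with human or CD-1 mouse liver microsomes for 1 h; stability expressed as % parent compound remaining.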

Liver = assay: Metabolic stability in mouse liver microsomes; format: ADME; summary of the method: as §4
[13] = target: Voltage-gated inwardly rectifying potassium channel KCNH2 (Homo sapiens, UniProt Q12809); assay: Inhibition of human ERG channel expressed in CHO cells by patch clamp method; format: cell-based
Salmonella typhimurium [14] = assay: Mutagenic activity in Salmonella typhimurium TA98 at 10 to 100 uM by ames test; format: toxicity, organism-based; conditions: salmonella enterica subsp. enterica serovar typhimurium
Summary of the method: (§5)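 Ames fluctuation test in Salmonella strains TA98, TA100, TA1535 and TA1537, with and without S9, at 10, 50 and 100 µM; scored negative or positive.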

Salmonella typhimurium [15] = assay: Mutagenic activity in Salmonella typhimurium TA98 at 10 to 100 uM by ames test in presence of S9 mixture; format: toxicity, organism-based; conditions: salmonella enterica subsp. enterica serovar typhimurium; summary of the method: as §5
Salmonella typhimurium [16] = assay: Mutagenic activity in Salmonella typhimurium TA100 at 10 to 100 uM by ames test; format: toxicity, organism-based; conditions: salmonella enterica subsp. enterica serovar typhimurium; summary of the method: as §5
Salmonella typhimurium [17] = assay: Mutagenic activity in Salmonella typhimurium TA100 at 10 to 100 uM by ames test in presence of S9 mixture; format: toxicity, organism-based; conditions: salmonella enterica subsp. enterica serovar typhimurium; summary of the method: as §5
Salmonella typhimurium [18] = assay: Mutagenic activity in Salmonella typhimurium TA1535 at 10 to 100 uM by ames test; format: toxicity, organism-based; conditions: salmonella enterica subsp. enterica serovar typhimurium; summary of the method: as §5
Salmonella typhimurium [19] = assay: Mutagenic activity in Salmonella typhimurium TA1535 at 10 to 100 uM by ames test in presence of S9 mixture; format: toxicity, organism-based; conditions: salmonella enterica subsp. enterica serovar typhimurium; summary of the method: as §5
Salmonella typhimurium [20] = assay: Mutagenic activity in Salmonella typhimurium TA1537 at 10 to 100 uM by ames test; format: toxicity, organism-based; conditions: salmonella enterica subsp. enterica serovar typhimurium; summary of the method: as §5
Salmonella typhimurium [21] = assay: Mutagenic activity in Salmonella typhimurium TA1537 at 10 to 100 uM by ames test in presence of S9 mixture; format: toxicity, organism-based; conditions: salmonella enterica subsp. enterica serovar typhimurium; summary of the method: as §5
[22] = Plasma protein binding in human at 10 uM; format: ADME, cell-free
Summary of the method: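 Human plasma protein binding determined at 10 µM compound, expressed as % bound.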

T4 sequence (P28223 whole entry): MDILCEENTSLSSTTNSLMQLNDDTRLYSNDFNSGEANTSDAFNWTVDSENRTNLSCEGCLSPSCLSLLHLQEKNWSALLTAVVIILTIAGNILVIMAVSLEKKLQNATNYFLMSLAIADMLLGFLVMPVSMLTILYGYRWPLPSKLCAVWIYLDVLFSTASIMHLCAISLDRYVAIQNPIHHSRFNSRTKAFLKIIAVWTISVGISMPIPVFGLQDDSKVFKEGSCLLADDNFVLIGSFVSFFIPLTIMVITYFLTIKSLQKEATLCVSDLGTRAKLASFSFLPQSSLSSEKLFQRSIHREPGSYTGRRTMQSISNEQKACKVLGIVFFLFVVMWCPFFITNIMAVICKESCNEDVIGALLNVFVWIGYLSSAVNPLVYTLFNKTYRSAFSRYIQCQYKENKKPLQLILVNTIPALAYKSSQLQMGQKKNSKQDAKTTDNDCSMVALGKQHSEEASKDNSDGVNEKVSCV
T3 sequence (P41595 whole entry): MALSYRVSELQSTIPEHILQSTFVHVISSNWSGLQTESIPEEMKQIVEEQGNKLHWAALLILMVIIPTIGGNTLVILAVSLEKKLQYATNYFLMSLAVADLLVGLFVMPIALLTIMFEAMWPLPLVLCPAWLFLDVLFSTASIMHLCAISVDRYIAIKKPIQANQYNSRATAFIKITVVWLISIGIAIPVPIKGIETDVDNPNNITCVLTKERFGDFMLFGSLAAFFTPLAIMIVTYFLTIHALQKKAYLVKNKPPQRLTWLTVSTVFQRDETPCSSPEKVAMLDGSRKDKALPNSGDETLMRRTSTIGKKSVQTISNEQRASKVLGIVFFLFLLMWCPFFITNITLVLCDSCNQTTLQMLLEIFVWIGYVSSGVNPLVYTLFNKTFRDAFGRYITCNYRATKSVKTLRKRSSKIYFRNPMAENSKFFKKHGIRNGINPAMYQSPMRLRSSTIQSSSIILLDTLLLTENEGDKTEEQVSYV
Sequence of Voltage-gated inwardly rectifying potassium channel KCNH2 (Q12809 whole entry): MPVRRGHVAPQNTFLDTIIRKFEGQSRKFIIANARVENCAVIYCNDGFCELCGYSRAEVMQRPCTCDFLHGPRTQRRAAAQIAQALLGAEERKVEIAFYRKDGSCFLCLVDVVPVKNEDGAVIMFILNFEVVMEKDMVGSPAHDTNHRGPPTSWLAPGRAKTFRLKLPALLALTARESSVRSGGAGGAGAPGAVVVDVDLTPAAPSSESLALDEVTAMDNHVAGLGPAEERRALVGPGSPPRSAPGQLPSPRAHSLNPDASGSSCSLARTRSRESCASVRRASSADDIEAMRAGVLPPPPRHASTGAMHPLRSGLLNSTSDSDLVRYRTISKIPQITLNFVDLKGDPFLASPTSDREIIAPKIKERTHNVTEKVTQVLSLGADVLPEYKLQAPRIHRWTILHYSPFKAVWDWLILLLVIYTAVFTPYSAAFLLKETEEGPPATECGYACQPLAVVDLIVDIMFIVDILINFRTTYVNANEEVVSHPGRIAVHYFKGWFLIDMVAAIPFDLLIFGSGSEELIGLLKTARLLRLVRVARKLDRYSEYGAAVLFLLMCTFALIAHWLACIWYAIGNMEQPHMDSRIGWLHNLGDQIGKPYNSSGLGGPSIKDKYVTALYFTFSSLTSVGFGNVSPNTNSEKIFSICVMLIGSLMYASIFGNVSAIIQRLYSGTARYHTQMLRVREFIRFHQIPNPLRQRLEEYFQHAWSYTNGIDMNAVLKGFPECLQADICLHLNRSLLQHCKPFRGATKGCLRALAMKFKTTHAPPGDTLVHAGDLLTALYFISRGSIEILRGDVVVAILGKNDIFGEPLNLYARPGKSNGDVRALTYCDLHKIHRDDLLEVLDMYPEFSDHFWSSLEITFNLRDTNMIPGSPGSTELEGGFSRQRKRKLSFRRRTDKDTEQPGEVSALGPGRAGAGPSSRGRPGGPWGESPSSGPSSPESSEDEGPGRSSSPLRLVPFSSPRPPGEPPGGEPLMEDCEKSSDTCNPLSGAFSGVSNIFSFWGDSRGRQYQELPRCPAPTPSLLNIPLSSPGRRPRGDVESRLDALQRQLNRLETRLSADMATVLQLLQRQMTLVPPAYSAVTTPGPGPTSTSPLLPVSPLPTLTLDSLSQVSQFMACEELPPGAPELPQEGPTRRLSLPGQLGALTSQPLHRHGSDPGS

SMILES | EC50 [1] [µM] | Emax [2] [%] | EC50 [3] [µM] | Emax [4] [%] | Activity [5] | also measured
CCOc1ccc(Cl)cc1[C@@H]1C[C@H]1CN | 0.646 | 72 | 2.31 | 26 | inactive | –
C=CCOc1ccc(F)cc1[C@@H]1C[C@H]1CN | 0.157 | 87 | – | – | – | Activity [6]: inactive; EC50 [7]: 0.697 µM; Emax [8]: 56%
NC[C@@H]1C[C@H]1c1cc(F)ccc1OCCF | 0.514 | 77 | – | – | – | Activity [6]: inactive; EC50 [7]: 2.99 µM; Emax [8]: 20%
CCOc1ccc(Cl)cc1[C@H]1C[C@@H]1CN | 0.013 | 91 | 0.086 | 45 | – | EC50 [7]: 1.21 µM; Emax [8]: 49%
CC(C)Oc1ccc(Cl)cc1[C@H]1C[C@@H]1CN | 0.091 | – | 0.997 | – | – | EC50 [7]: 4 µM
C=C(C)COc1ccc(Cl)cc1[C@H]1C[C@@H]1CN | 0.212 | 90 | 0.422 | 32 | – | EC50 [7]: 0.903 µM; Emax [8]: 26%
NC[C@@H]1C[C@H]1c1cc(Cl)ccc1OCCF | 1.13 | 59 | 4.52 | 31 | inactive | –
C=C(F)COc1ccc(Cl)cc1[C@@H]1C[C@H]1CN | – | – | 6.88 | 33 | inactive | Activity [9]: inactive
COCCOc1ccc(Cl)cc1[C@@H]1C[C@H]1CN | 0.667 | 45 | 5.3 | 32 | inactive | –
CCCOc1ccc(F)cc1[C@H]1C[C@@H]1CN | 0.011 | 88 | 1.99 | 33 | – | EC50 [7]: 1.02 µM; Emax [8]: 15%
C[C@H]1CNCCc2ccc(Cl)cc21 | – | – | – | – | – | Emax [8]: 68%
C#CCOc1ccc(Cl)cc1[C@H]1C[C@@H]1CN | 0.063 | 65 | 4.6 | 29 | – | EC50 [7]: 1.01 µM; Emax [8]: 21%
c1cc2c3c(c1)[C@H]1CCC[C@H]1CN3CCNC2 | – | – | – | – | – | Emax [10]: 50%
COCCOc1ccc(Cl)cc1[C@H]1C[C@@H]1CN | 0.183 | 8 | – | – | inactive | Activity [6]: inactive
C=C(C)COc1ccc(Cl)cc1[C@@H]1C[C@H]1CN | – | – | 6.09 | 39 | inactive | Activity [9]: inactive
NC[C@@H]1C[C@H]1c1cc(Cl)ccc1OCC(F)F | 0.914 | 64 | 1.48 | 30 | – | EC50 [7]: 1.3 µM; Emax [8]: 43%
CCCOc1ccc(Cl)cc1[C@@H]1C[C@H]1CN | 1.23 | 31 | 3 | 21 | inactive | –

SMILES | EC50 [1] [µM] | Emax [2] [%] | EC50 [3] [µM] | Emax [4] [%] | Activity [5] | also measured
NC[C@@H]1C[C@H]1c1cc(Cl)ccc1OCC1CC1 | 1.08 | 51 | 3.03 | 32 | inactive | –
CCCCOc1ccc(Cl)cc1[C@H]1C[C@@H]1CN | 0.288 | 33 | – | – | – | Activity [6]: inactive
c1cc2c3c(c1)[C@H]1CCC[C@H]1N3CCNC2 | – | – | – | – | – | Emax [10]: 40%
NC[C@H]1C[C@@H]1c1cc(Cl)ccc1OCCCF | 0.206 | 60 | 4.91 | 22 | inactive | –
CSCCOc1ccc(Cl)cc1[C@H]1C[C@@H]1CN | 0.244 | 24 | – | – | inactive | Activity [6]: inactive
CSCCOc1ccc(Cl)cc1[C@@H]1C[C@H]1CN | 1.76 | 11 | – | – | inactive | Activity [6]: inactive
CCCOc1ccc(F)cc1[C@@H]1C[C@H]1CN | 0.296 | 80 | 0.735 | 11 | inactive | –
CC(C)Oc1ccc(Cl)cc1[C@@H]1C[C@H]1CN | 2.48 | – | 5.66 | – | – | –
NC[C@@H]1C[C@H]1c1cc(Cl)ccc1OCCCF | 1.26 | 24 | 6.17 | 22 | inactive | –
CCCCOc1ccc(Cl)cc1[C@@H]1C[C@H]1CN | 0.683 | 50 | – | – | – | Activity [6]: inactive
C#CCOc1ccc(Cl)cc1[C@@H]1C[C@H]1CN | 0.365 | 71 | 4.41 | 30 | inactive | –
C=C(F)COc1ccc(F)cc1[C@@H]1C[C@H]1CN | 0.985 | 62 | – | – | inactive | Activity [6]: inactive
NC[C@H]1C[C@@H]1c1cc(Cl)ccc1OCC1CC1 | 0.251 | 75 | 5.01 | 20 | inactive | –
C=CCOc1ccc(Cl)cc1[C@H]1C[C@@H]1CN.O=C(O)C(F)(F)F | 0.06 | 80 | 2.21 | 32 | inactive | permeability [11]: 35.6 ×10⁻⁶ cm/s; permeability [12]: 9.8 ×10⁻⁶ cm/s; Stability (Liver microsome): 52%; Stability (Liver): 60%; IC50 [13]: 0.27 µM; Activity (Salmonella typhimurium [14]): Non-toxic; Activity (Salmonella typhimurium [15]): Non-toxic; Activity (Salmonella typhimurium [16]): Non-toxic; Activity (Salmonella typhimurium [17]): Non-toxic; Activity (Salmonella typhimurium [18]): Non-toxic; Activity (Salmonella typhimurium [19]): Non-toxic; Activity (Salmonella typhimurium [20]): Non-toxic; Activity (Salmonella typhimurium [21]): Non-toxic; PPB [22]: 75%
C=C(F)COc1ccc(F)cc1[C@H]1C[C@@H]1CN | 0.022 | 91 | – | – | – | Activity [6]: inactive; EC50 [7]: 1.67 µM
NC[C@H]1C[C@@H]1c1cc(Cl)ccc1OCC(F)F | 0.091 | 81 | 0.839 | 27 | – | EC50 [7]: 1.81 µM; Emax [8]: 31%
C=CCOc1ccc(Cl)cc1[C@@H]1C[C@H]1CN | 0.737 | 42 | 4.3 | 28 | inactive | –
